Structures are written as SMILES. Out of some 2,500 compounds screened, about 460 (18%) were called active. These entries were drawn from the full list. Unmarked numbers belong to inactive results.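 How the source made its calls: active means mean activation above a cutoff of low control average plus 3 SD from the earlier screen (cut at about 12% in these data); inactive means the rest.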

The test can be described thus: IANBD-channel fluorescence artefacts in buffer – biochemical, artefact control for cardiac RTF calcium sensitizer project, confirmation (AID 504382). To be noted: IANBD fluorescence interference counterscreen, EC20 Ca2+, at 7.2 µM, active compounds read high, scaled: EC20 calcium 0, EC100 calcium 100. Put shortly: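 Medium: MOPS/KCl/MgCl2/EGTA/NTA/DTT buffer, pH 7.2 | Reagent: EC20 calcium, 0.472 mM | Compound dosing: 7.2 µM single dose | Times: 15 min compound exposure at 25 °C | Signal: Fluorescence, 480/540 nm | Measure: Interference relative to controls | Repeats: Triplicate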
For orientation: The purpose of a counterscreen is to sort out artefacts and off-target activity.
`c1ccc(CCC2=NCCn3cccc32)cc1`: the fluorescence artifact activation is 4.53%.
`COc1ccc2c(Cl)c(C(=O)N/N=C3\CCCC(=O)C3)sc2c1`: the fluorescence artifact activation was 16.2% (active).
The result for `Cn1ncc(Cl)c1C(=O)Nc1cccc(Cl)c1` reads 0.09%; that for `Cc1ccc(C)c(C2=NNC(=O)CC2)c1`, 0.16%; that for `Cn1nc([N+](=O)[O-])c(C(C#N)c2ccccn2)c(Cl)c1=O` (stereo unspecified), -0.03%.
Turning to `CC(=O)c1ccc(NC(=O)CN2C(=O)/C(=C/C=C/c3ccccc3)SC2=S)cc1`, the fluorescence artifact activation is 0.03%.
The result for `CCOC(=O)C(C#N)C(c1cccnc1)c1c(C)[nH][nH]c1=O` (stereo unspecified) reads 0.03%; that for `COc1cccc2c1C(=O)c1c(O)c3c(c(O)c1C2=O)C[C@@](O)(C(=O)CO)C[C@@H]3OC1CC(N)C(O)C(C)O1` (stereo partly specified), 0.06%; that for `COc1ccc(-c2nnc(SCC(=O)c3ccc[nH]3)n2-c2ccccc2)cc1`, 0.12%.
The result for `COC(=O)CCC(=O)OC1(C)C(=O)C2=CN(Cc3ccc(OC)cc3)C(c3ccc(OC)cc3)=CC2=C(Br)C1=O` (stereo unspecified) reads -0.01%.
The result for `Cc1cccc(N2CCN(C(=O)Cn3nc(Cc4ccncc4)c4ccccc4c3=O)CC2)c1C` reads 4.88%.
`O=C1CCN2C=Nc3cccc4ccc1c2c34`: the fluorescence artifact activation was -0.03%.
Turning to `O=C(CNCc1cccs1)Nc1cc(S(=O)(=O)N2CCCC2)ccc1Cl`, the fluorescence artifact activation was 4.18%.
For the compound `Cc1cccc(C)c1NC(=O)CNC(=O)Cc1ccc(Br)cc1`, the fluorescence artifact activation is 0.05%.
As to `CCSc1cc(N2CCCC2)nc(-c2ccc(Cl)cc2)n1`, the fluorescence artifact activation is 0.62%.
The result for `CCOC(=O)c1c(-c2ccccc2)csc1NC(=O)/C(C#N)=C/c1ccc(O)c(OC)c1` reads 6.3%.
The result for `CN1CCc2c(sc3c2C(=O)NC(c2cccs2)N3)C1` (stereo unspecified) reads 0.27%.
Turning to `NC(=O)NC(Cc1ccccc1)C(=O)NCC1(N2CCCCC2)CCCCC1` (stereo unspecified), the fluorescence artifact activation is 7.54%.
The result for `COc1ccc(/C(C)=N/N2C(=O)c3ccccc3NC2c2ccc(O)c(OC)c2)cc1` (stereo unspecified) reads 0.69%; that for `COc1ccc(-n2c(C)cc(/C=C3\SC(=S)NC3=O)c2C)cc1`, -0.04%; that for `CN(C)Cc1c(O)ccc2c1O/C(=C\C=C\c1ccccc1)C2=O`, 0.37%.
Consider `COc1ccc(N(CC(=O)Nc2ccccc2C(=O)NCC(C)C)S(C)(=O)=O)cc1`, for which the fluorescence artifact activation is 0.65%.
The result for `COc1ccccc1N=C1NC(=O)/C(=C/c2ccc(N(C)C)cc2)S1` reads 0.13%; that for `O=C1S/C(=C\c2ccc(N3CCOCC3)o2)C(=O)N1Cc1c(F)cccc1Cl`, 226% (active); that for `CCN(CC)Cc1c(O)ccc2c1O/C(=C\C=C\c1ccccc1)C2=O`, 0.87%.
The result for `Cc1cccc(/C=C2/SC(=O)N(Cc3ccccc3)C2=O)n1` reads 15.4% (active); that for `O=c1[nH]c(-[n+]2ccccc2)c(/C=N/NC([S-])=Nc2ccccc2)s1`, 0.03%; that for `CCOc1ccc2nc3cc(NCc4ccc(OC)cc4)ccc3c(N)c2c1`, 0.41%.
With `O=C(N/N=C/c1cc([N+](=O)[O-])ccc1N1CCNCC1)c1ccc([N+](=O)[O-])cc1`, the fluorescence artifact activation is 5.53%.
The result for `COc1ccc(Cl)cc1-c1nc(SCC(=O)NC(C)C)n[nH]1` reads 0.53%; that for `CCOC(=O)c1sc(=NC(=O)c2cc(OC)c(OC)c(OC)c2)n(C)c1C`, 80.1% (active); that for `CC(=O)Nc1ccccc1C(=O)C(=O)Nc1ccc(F)c(Cl)c1`, 0.02%.
The result for `COC(=O)c1cc2c(cc1NC(=O)CSCCc1ccccn1)OCO2` reads 0.01%; that for `CCOC(=O)COn1c(=O)c(-c2cc3ccccc3o2)[n+]([O-])c2ccccc21`, -0.09%; that for `COc1ccc(/C=C/C(=O)NC(=S)Nc2ccc(C(=O)O)cc2)cc1`, 6.95%.
For `NC(=O)C1CCN(C(=O)c2ccc(-c3ccccc3)cc2)CC1`, the fluorescence artifact activation was 4.63%.
Consider `C[C@H]1CN([C@@H](C)CO)C(=O)Cc2cc(NC(=O)CCC(F)(F)F)ccc2O[C@H]1CN(C)S(C)(=O)=O`, for which the fluorescence artifact activation is 0.55%.
Consider `COc1ccc(C2C(C#N)=C(N)N(c3cccnc3)C3=C2C(=O)CCC3)cc1Cn1cc([N+](=O)[O-])cn1` (stereo unspecified), for which the fluorescence artifact activation is 4.77%.
The result for `COCCN1C(=O)/C(=C/c2ccc(N3CCCC3)cc2C)SC1=S` reads 0.17%; that for `N#C/C(=C\c1ccc(N2CCCCC2)o1)C(N)=O`, 2.99%.
The result for `O=C(NCCc1ccccc1)C1CCN(c2ncccn2)CC1` reads 0.16%; that for `CCc1ccc(C(=O)NNc2ccccc2F)cc1`, 1.03%; that for `COc1ccc2cc(C(=O)N/N=C/c3sc4ccccc4c3O)ccc2c1`, 93.2% (active).
Consider `CCOC(=O)N1CCN(C(=S)Nc2ccccc2C)CC1`, for which the fluorescence artifact activation was 7.89%.
The result for `COc1ccc(CC(=O)NCc2csc(-c3cccs3)n2)cc1OC` reads 0.03%; that for `O=C(CSCc1ccco1)NC1CCCC1`, 5.75%.
The result for `COc1cccc(CNC(=O)CN(C)S(=O)(=O)c2ccc3c(c2)c(=O)n(C)c(=O)n3C)c1` reads 0.24%; that for `CC(C)CSC1=NSC2=NC(=O)/C(=C\c3coc4ccccc4c3=O)C(=N)N12`, 12.7% (active).
Consider `COc1ccc(-c2cc(C(F)(F)F)nc(S(=O)(=O)CCCC(=O)Nc3cc(C)on3)n2)cc1OC`, for which the fluorescence artifact activation is 3.3%.
The result for `COc1ccc(N(C(=O)c2ccc(C)cc2)S(=O)(=O)c2cccs2)cc1` reads 54.9% (active).
The result for `COc1cc(/C=C(\C#N)c2nc3ccccc3o2)ccc1O` reads 0.62%; that for `Cc1cccc(CN2C(=O)N/C(=C/c3ccc(C)s3)C2=O)c1`, 0.03%.
The result for `COc1ccc(C2C(C(C)=O)=C(C)N=c3s/c(=C\c4cc(C)n(C)c4C)c(=O)n32)c(OC)c1` (stereo unspecified) reads 4.81%; that for `Cc1ccc(NC(=O)CO/N=C/c2ccc(N(C)C)cc2)cc1`, 0.03%; that for `CC(=O)c1ccc(NC(=O)C2CCCN(S(=O)(=O)c3c(C)[nH]c(=O)[nH]c3=O)C2)cc1` (stereo unspecified), 20.3% (active).
In the case of `Cc1ccc2c(c1)CCCN2CC(=O)N(C)c1c(N)n(Cc2ccccc2)c(=O)[nH]c1=O`, the fluorescence artifact activation is -0.05%.
Consider `C=CCN(C(=O)CNS(=O)(=O)c1ccccc1)C(C(=O)NCCOC)c1ccncc1` (stereo unspecified), for which the fluorescence artifact activation is 0.23%.
As to `Cc1cn(COC/C=C/c2ccccc2)c(=O)[nH]c1=O`, the fluorescence artifact activation is 25.6% (active).
For `O=C(Nc1nccs1)C1CCN(S(=O)(=O)c2ccccc2)CC1`, the fluorescence artifact activation was 461% (active).
Consider `COc1ccccc1N1C(=O)C2C(C(=O)c3ccccc3)=NN(c3ccccc3)C2C1=O` (stereo unspecified), for which the fluorescence artifact activation is 1.87%.
On to `c1ccc(-n2ncc(-c3nn[nH]n3)n2)cc1`, for which the fluorescence artifact activation is 48.8% (active).
The result for `CC(=NNC(=O)c1ccncc1)c1ccc2ccccc2c1O` reads 0.08%; that for `COc1ccc(Cn2nnc3ccccc32)cc1`, 0.37%.
On to `CS(=O)(=O)c1ccc(C(=O)OCC(=O)Nc2cccnc2Cl)cc1[N+](=O)[O-]`, for which the fluorescence artifact activation is 0%.
The result for `CCC[C@@H](CN1CCC[C@H]1CN1C(N)=NC[C@@H]1Cc1ccccc1)N1C[C@@H](Cc2ccccc2)N(CCCC2CCCC2)C1=N` reads 7.46%; that for `CCCN1C(=O)/C(=C/c2ccc(N3CCCC3)c(C)c2)NC1=S`, 0.06%.
Turning to `Cc1ccc(CNC(=O)CCn2cc(-c3ccc(C)cc3)nc2-c2ccncc2)cc1`, the fluorescence artifact activation was 18.1% (active).
`O=c1[nH]c2ccccc2nc1/C=C/c1ccccc1`: the fluorescence artifact activation is 119% (active).
The result for `CCOC(=O)c1c(NC(=O)CSc2nc3cc(Cl)ccc3c(=O)n2Cc2ccco2)sc(C(=O)N(C)C)c1C` reads 0%.
Turning to `OCCc1c[nH]c2ccccc12`, the fluorescence artifact activation is 0.07%.
The result for `OCCN=C1CCCc2c1[nH]c1ccc(Cl)cc21` reads 0.44%; that for `CCc1ccc(C(=O)NNC(=O)c2cccc(N3C(=O)CCC3=O)c2)cc1`, 2.93%.
As for `CCOC(=O)/C(=C/C=C1\Sc2ccccc2N1CC)C(C)=O`, the fluorescence artifact activation is 51.3% (active).
As to `O=S(=O)(c1ccc(F)cc1)N1CN(Cc2ccco2)c2nc3ccccc3nc21`, the fluorescence artifact activation was 8.07%.
The result for `CCC(=O)N1CCC2(CC1)Oc1ccc(Cl)cc1C(=O)C21CC(c2cccnc2)=NO1` (stereo unspecified) reads 5.01%.
The result for `Cc1ccc(Cn2c(Sc3nnc(C)s3)nc3c2c(=O)[nH]c(=O)n3C)cc1` reads 42.6% (active).
The result for `O=C1/C(=C\c2cc(Cl)c(O)c(Cl)c2)SC(=S)N1Cc1ccccc1` reads -0.11%.
As to `Cc1cc(C)n(-c2ccc(C(=O)O)cc2)n1`, the fluorescence artifact activation is 0.39%.
The result for `N#C/C(=C/c1ccc(-c2ccccc2)o1)c1nc(-c2cccs2)cs1` reads 19.2% (active); that for `CCOC(=O)c1cc2c(s1)-c1ccccc1CC2`, 0.55%.
Consider `Cc1cc2nc(C3CCCN(C(=O)NCc4ccccc4)C3)[nH]c2cc1C` (stereo unspecified), for which the fluorescence artifact activation is 8.15%.
The result for `CC1(C)CC(=O)C2=C(C1)OC(N)=C(C#N)[C@@H]2c1ccccc1[N+](=O)[O-]` reads 7.58%; that for `CCN(CC)c1ccc(/C=C2\SC(N)=NC2=O)cc1`, 18.7% (active); that for `CC1CC1c1ccc(/C=C(\C#N)C(=O)Nc2cccc(Cl)c2Cl)o1` (stereo unspecified), 4%.
With `CCN1CCN(Cc2c(O)ccc3c2O/C(=C\C=C\c2ccccc2OC)C3=O)CC1`, the fluorescence artifact activation is 1.64%.
`COC(=O)c1cc(-c2cccc(OC)c2)n[nH]1`: the fluorescence artifact activation is 1.23%.
On to `C[C@H](CO)N1C[C@H](C)[C@@H](CN(C)C(=O)Nc2ccccc2)Oc2ccc(NC(=O)Nc3ccc4c(c3)OCO4)cc2C1=O`, for which the fluorescence artifact activation is -0.07%.
Turning to `CCCCN1C(=O)/C(=C/C=C2\SCCN2C)SC1=S`, the fluorescence artifact activation was 0%.
With `COCCCN(C(=O)c1cccnc1SC)c1c(N)n(Cc2ccccc2)c(=O)[nH]c1=O`, the fluorescence artifact activation was 15.1% (active).
Consider `COC(=O)Cn1cc(/C=C/c2cc[n+](C)cc2)c2ccccc21`, for which the fluorescence artifact activation is 1.9%.
In the case of `Cc1ccc(C(C(=O)NC(C)(C)C)N(C(=O)c2csnn2)C2CC2)cc1` (stereo unspecified), the fluorescence artifact activation is 34.2% (active).
The result for `C=CCn1c(=O)c(C(=O)NCCNCC)c(O)c2ccccc21` reads 0.84%.
The result for `Cc1cc(NC(=O)CCC(=O)N(CCC(C)C)C(C(=O)NC2CCCC2)c2cccnc2)no1` (stereo unspecified) reads 0%; that for `COc1cc(/C=N\NC(=O)CC(=O)NCCc2ccccc2)ccc1O`, 0.17%.
The result for `CCCOc1ccc(C2C(C(=O)/C=C/c3ccco3)=C(O)C(=O)N2CCN2CCOCC2)cc1OC` (stereo unspecified) reads 9.14%; that for `COc1ccc(N2CCN(C(=O)c3ccc(OCC4CCCO4)cc3)CC2)cc1` (stereo unspecified), 23.9% (active).

For the origin of these results see PubChem BioAssay AID504382 (The Scripps Research Institute Molecular Screening Center, 2011).
